Experimental data from ChEMBL document CHEMBL1143842, “Efficacy of tachyplesin III, colistin, and imipenem against a multiresistant Pseudomonas aeruginosa strain” (Antimicrob Agents Chemother, 2007).
In brackets after ≈: the same amount, converted by molar mass. Activity calls are given as the source filed them. No cut-off for these calls is given here.

Key:
Pseudomonas aeruginosa [1] = assay: Reduction of Pseudomonas aeruginosa ATCC 27853 infection induced TNFalpha levels in BALB/c mouse plasma after 24 hrs by ELISA; assay type: functional, organism-based
Outline: (§1)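 Male BALB/c mice were infected i.v. with 2.0 × 10^7 CFU and treated i.v. immediately afterwards. Tail-vein plasma was sampled at 0, 6, 12, 24 and 48 h. IL-6 and TNF-α were measured by ELISA in duplicate, with sensitivity limits of 12 pg/ml and 0.05 ng/ml respectively.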

Pseudomonas aeruginosa [2] = assay: Reduction of Pseudomonas aeruginosa ATCC 27853 infection induced IL6 levels in BALB/c mouse plasma after 24 hrs by ELISA; assay type: functional, organism-based; outline: as §1
Pseudomonas aeruginosa [3] = assay: Reduction of Pseudomonas aeruginosa clinical isolate infection induced TNFalpha levels in BALB/c mouse plasma after 24 hrs by ELISA; assay type: functional, organism-based; outline: as §1
Pseudomonas aeruginosa [4] = assay: Reduction of Pseudomonas aeruginosa clinical isolate infection induced IL6 levels in BALB/c mouse plasma after 24 hrs by ELISA; assay type: functional, organism-based; outline: as §1
Pseudomonas aeruginosa [5] = assay: Reduction of Pseudomonas aeruginosa ATCC 27853 infection induced endotoxin levels in BALB/c mouse plasma after 24 hrs by ELISA; assay type: functional, organism-based
Pseudomonas aeruginosa [6] = assay: Reduction of Pseudomonas aeruginosa clinical isolate infection induced endotoxin levels in BALB/c mouse plasma after 24 hrs by ELISA; assay type: functional, organism-based
Pseudomonas aeruginosa [7] = assay: Antibacterial activity against Pseudomonas aeruginosa ATCC 27853 infected in BALB/c mouse blood at 20 mg/kg, iv after 24 hrs; assay type: functional
Outline: (§2)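 Male BALB/c mice (25–30 g) were anesthetized with ketamine 30 mg/kg i.m. They were challenged via the tail vein with 2.0 × 10^7 CFU log-phase bacteria in saline. Drug or saline was given i.v. immediately after challenge, 20 mice per group. Tail-vein blood was taken at 24 h, serially diluted and plated on blood agar for 48 h at 35°C, and CFU were counted. Detection limit was 10 CFU/ml.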

Pseudomonas aeruginosa [8] = assay: Antimicrobial activity against Pseudomonas aeruginosa clinical isolates by broth microdilution method; assay type: functional
Outline: (§3)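 CLSI broth microdilution in Mueller-Hinton broth with an inoculum of 5 × 10^5 CFU/ml, incubated 18 h at 37°C in air. Plates were shaken throughout when the peptide was tested. The MIC was the lowest concentration inhibiting visible growth. Run in triplicate.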

Pseudomonas aeruginosa [9] = assay: Antibacterial activity against Pseudomonas aeruginosa clinical isolates infected in BALB/c mouse blood at 20 mg/kg, iv after 24 hrs; assay type: functional; outline: as §2
Pseudomonas aeruginosa [10] = assay: Effect on Pseudomonas aeruginosa clinical isolate induced sepsis in BALB/c mouse assessed as mortality at 20 mg/kg, iv for 72 hrs; assay type: functional
Outline: (§4)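 Male BALB/c mice, 25–30 g, housed singly, anesthetized with ketamine 30 mg/kg im. Log-phase bacteria (grown in brain heart infusion broth, resuspended in saline) given iv via tail vein, 2.0 × 10^7 CFU. Drug at 1 or 20 mg/kg iv immediately post-challenge; saline controls. 20 mice/group; lethality over 72 h, compared by Fisher's exact test.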

Pseudomonas aeruginosa [11] = assay: Antimicrobial activity against Pseudomonas aeruginosa ATCC 27853 by broth microdilution method; assay type: functional; outline: as §3
Pseudomonas aeruginosa [12] = assay: Effect on Pseudomonas aeruginosa ATCC 27853 induced sepsis in BALB/c mouse assessed as mortality at 20 mg/kg, iv for 72 hrs; assay type: functional; outline: as §4
Pseudomonas aeruginosa [13] = assay: Antibacterial activity against Pseudomonas aeruginosa ATCC 27853 infected in BALB/c mouse blood at 1 mg/kg, iv after 24 hrs; assay type: functional; outline: as §2
Pseudomonas aeruginosa [14] = assay: Effect on Pseudomonas aeruginosa ATCC 27853 induced sepsis in BALB/c mouse assessed as mortality at 1 mg/kg, iv for 72 hrs; assay type: functional; outline: as §4
Pseudomonas aeruginosa [15] = assay: Effect on Pseudomonas aeruginosa clinical isolate induced sepsis in BALB/c mouse assessed as mortality at 1 mg/kg, iv for 72 hrs; assay type: functional; outline: as §4
Pseudomonas aeruginosa [16] = assay: Antibacterial activity against Pseudomonas aeruginosa clinical isolates infected in BALB/c mouse blood at 1 mg/kg, iv after 24 hrs; assay type: functional; outline: as §2

Row | Compound | Activity (Pseudomonas aeruginosa [1]) | Activity (Pseudomonas aeruginosa [2]) | Activity (Pseudomonas aeruginosa [3]) | Activity (Pseudomonas aeruginosa [4]) | Activity (Pseudomonas aeruginosa [5]) | Activity (Pseudomonas aeruginosa [6]) | CFU (Pseudomonas aeruginosa [7]) | MIC (Pseudomonas aeruginosa [8]) [µg/mL] | CFU (Pseudomonas aeruginosa [9]) | Activity (Pseudomonas aeruginosa [10]) [%] | MIC (Pseudomonas aeruginosa [11]) [µg/mL] | Activity (Pseudomonas aeruginosa [12]) [%] | CFU (Pseudomonas aeruginosa [13]) | Activity (Pseudomonas aeruginosa [14]) [%] | Activity (Pseudomonas aeruginosa [15]) [%] | CFU (Pseudomonas aeruginosa [16])
1 | CC[C@H](C)[C@H](NC(=O)CNC(=O)[C@H](CCCNC(=N)N)NC(=O)[C@H](Cc1ccc(O)cc1)NC(=O)[C@H](CS)NC(=O)[C@@H](NC(=O)[C@H](CCCNC(=N)N)NC(=O)[C@H](Cc1ccccc1)NC(=O)[C@H](CS)NC(=O)[C@H](Cc1c[nH]c2ccccc12)NC(=O)[C@@H](N)CCCCN)C(C)C)C(=O)N[C@@H](CS)C(=O)N[C@@H](Cc1ccc(O)cc1)C(=O)N[C@@H](CCCNC(=N)N)C(=O)N[C@@H](CCCCN)C(=O)N[C@@H](CS)C(=O)NC(CCCNC(=N)N)C(N)=O (single isomer, unassigned) [TACHYPLESIN III] | Active | Active | Active | Active | Active | Active |  |  |  |  |  |  |  |  |  | 
2 | C[C@@H](O)[C@H]1C(=O)N2C(C(=O)O)=C(SCCNC=N)C[C@H]12 [IMIPENEM ANHYDROUS] |  |  |  |  |  |  | 2.8 10^3/ml | 32 (≈ 107 µM) | 8.7 10^6/ml | 80 | 0.5 (≈ 1.67 µM) | 30 |  |  |  | 
3 | COLISTIN | Active | Active | Active | Active | Active | Active |  | 8 |  |  | 4 |  | 6 10^4/ml | 40 | 30 | 1.4 10^4/ml
